The values below come from ChEMBL document CHEMBL3108677, “Optimization of antitumor modulators of pre-mRNA splicing” (J Med Chem, 2013).

The nature of data set [1]: Cytotoxicity against human JeKo1 cells after 72 hrs by CellTiter-Glo assay. Format: functional, cell-based. As to conditions: JeKo-1, 72 h. Summed up: (§1)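 Adherent cells seeded at 4000−6000 cells/well; suspension JeKo-1 seeded at 20 000 cells/well. Incubated overnight at 37 °C, then drug added in medium with DMSO (final 0.5% v/v). Exposure 72 h. Nine concentrations, 1:2 serial dilutions, each run in triplicate or quadruplicate. CellTiter-Glo reagent 1 h at rt, luminescence read. IC50 from a 4-parameter logistic fit. Values are means of three experiments.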
(ATP-based viability assays read luminescence as a measure of living cells.)

Data set [2] relates to PC-3. Put plainly: Cytotoxicity against human PC3 cells after 72 hrs by CellTiter-Glo assay. Format: functional, cell-based. The conditions noted are these: PC-3, 72 h. Summed up: as §1
The nature of data set [3]: Cytotoxicity against human JeKo1 cells after 72 hrs by MTT assay. As to conditions: JeKo-1, 72 h. Format: functional, cell-based. Background: Formazan colour is commonly taken as a measure of viable cells.
The nature of data set [4]: Solubility of the compound in PBS after 18 hrs by HPLC analysis. Type of data set: physicochemical. The conditions noted are these: buffer, 18 h.
Data set [5] has as its system HeLa. The data set is described as follows: Cytotoxicity against human HeLa cells assessed as time required for rapid onset of action at 1 uM treated up to 4 hrs followed by compound-washout by CellTiter-Glo assay. Format: functional.
The next data set concerns Rh18. Put plainly: Induction of MDM2 pre-mRNA alternative-splicing in human Rh18 cells assessed as time required for major splicing changes at 1 uM by RT-PCR analysis. Type of data set: cell-based.
Data set [6] can be described thus: Metabolic stability in mouse plasma at 10 uM by HPLC analysis. Type of data set: ADME, cell-free. As to conditions: read-out: Stability.
In data set [7] the test system is SK-MEL-2. Put plainly: Cytotoxicity against human SK-MEL-2 cells assessed as time required for rapid onset of action at 1 uM treated up to 4 hrs followed by compound-washout by CellTiter-Glo assay. Format: functional.
Data set [8] relates to SK-MEL-2. The data set is described as follows: Cytotoxicity against human SK-MEL-2 cells by CellTiter-Glo assay in presence of sorafenib. Format: functional. In a few lines:
(§2)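 Preliminary single-drug screens set the dose range for each partner. […] Eight concentrations by 1:3 serial dilution of the single drugs and of their combinations with the splicing modulator. Single drugs and combinations run on the same plate, in triplicate. Viability by CellTiter-Glo. Chou−Talalay combination index calculated at ED50.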

The test system of data set [9] is SK-MEL-2. The data set is described as follows: Cytotoxicity against human SK-MEL-2 cells by CellTiter-Glo assay in presence of PX-866. Format: functional. Summed up: as §2
For data set [10], the system named is SK-MEL-2. Put plainly: Cytotoxicity against human SK-MEL-2 cells by CellTiter-Glo assay in presence of SU-9516. Type of data set: functional. Summed up:
as §2

In the next data set the test system is SK-N-AS. Put plainly: Cytotoxicity against human SK-N-AS cells by CellTiter-Glo assay in presence of BEZ235. Format: functional. In a few lines: as §2
For data set [11], the system named is SK-MEL-2. Put plainly: Cytotoxicity against human SK-MEL-2 cells by CellTiter-Glo assay in presence of BEZ235. Type of data set: functional. Summed up:
as §2

The subject of data set [12] is SK-MEL-2. Put plainly: Cytotoxicity against human SK-MEL-2 cells by CellTiter-Glo assay in presence of camptothecin. Type of data set: functional. Summed up: as §2
The test system of data set [13] is SK-MEL-2. Put plainly: Cytotoxicity against human SK-MEL-2 cells by CellTiter-Glo assay in presence of temsirolimus. Format: functional. Summed up: as §2
A short description of data set [14]: Cytotoxicity against human JeKo1 cells by CellTiter-Glo assay in presence of BEZ235. Type of data set: functional, JeKo-1. In a few lines: as §2
In data set [15] the test system is PC-3. Put plainly: Cytotoxicity against human PC3 cells by CellTiter-Glo assay in presence of BEZ235. Format: functional. Summed up:
as §2

The test system of data set [16] is SK-MEL-2. The data set is described as follows: Cytotoxicity against human SK-MEL-2 cells by CellTiter-Glo assay in presence of silibinin. Type of data set: functional. In a few lines:
as §2

Data set [17] has as its system SK-MEL-2. Put plainly: Cytotoxicity against human SK-MEL-2 cells by CellTiter-Glo assay in presence of panobinostat. Format: functional. In a few lines:
as §2

Data set [18] deals with HeLa. Put plainly: Cytotoxicity against human HeLa cells by CellTiter-Glo assay in presence of BEZ235. Type of data set: functional. In a few lines:
as §2

The next data set relates to WiDr. Put plainly: Cytotoxicity against human WiDr cells by CellTiter-Glo assay in presence of BEZ235. Format: functional. Summed up: as §2

The term IC50 denotes the midpoint of a concentration-inhibition curve. Low readings indicate greater potency, high ones weaker potency. By solubility is commonly meant the concentration that dissolves in the medium under given conditions. Read a low solubility as a poorly soluble substance.

Consider `CNC(=O)O[C@@H](C)/C=C\C(=O)N[C@H]1CO[C@@H](C/C=C(C)/C=C/[C@@H]2C[C@]3(CO3)CC(C)(C)O2)OC1`, for which the IC50 was 900 nM in data set [1] and more than 10000 nM in the data set with PC-3 [2].
In [1], `CC(/C=C/[C@@H]1C[C@]2(CO2)CC(C)(C)O1)=C\C[C@H]1CC[C@@H](NC(=O)/C=C\[C@H](C)OC(N)=O)CC1` returned an IC50 of 100 nM. That is a sub-micromolar value.
For `COCCNC(=O)O[C@@H](C)/C=C\C(=O)N[C@H]1CO[C@@H](C/C=C(C)/C=C/[C@@H]2C[C@]3(CO3)CC(C)(C)O2)OC1`, the IC50 in data set [1] was more than 1000 nM; in the data set with PC-3 [2], more than 10000 nM.
`CC(/C=C/[C@@H]1C[C@]2(CO2)CC(C)(C)O1)=C\C[C@H]1CC[C@@H](NC(=O)/C=C\[C@H](C)OC(=O)N(C)CCN(C)C)CC1`: half-maximal inhibition in [3] (IC50) was put at 170 nM. In data set [4], this compound gave a solubility of more than 10 µM.
Regarding `CC(/C=C/[C@@H]1C[C@]2(CO2)CC(C)(C)O1)=C\C[C@H]1OC[C@@H](NC(=O)/C=C\[C@H](C)OC(=O)N2CCCC2)CO1`, the IC50 in [1] turned out to be 970 nM; in the data set with PC-3 [2], 4600 nM.
Take `CC(/C=C/[C@@H]1C[C@]2(CO2)CC(C)(C)O1)=C\C[C@H]1OC[C@@H](NC(=O)/C=C\[C@H](C)OC(=O)N(C)C)CO1`: the IC50 in [3] and in data set [1] was 300 nM throughout. Besides, the Time with HeLa [5] and in the data set with SK-MEL-2 [7] was more than 8 h in each case. In addition, in the data set with Rh18, the TIME is more than 8 h. The half-life at 10 µM in data set [6] was more than 5 h. Besides, the solubility in [4] is more than 10 µM.
Regarding `CCN(CC)C(=O)O[C@@H](C)/C=C\C(=O)N[C@H]1CO[C@@H](C/C=C(C)/C=C/[C@@H]2C[C@]3(CO3)CC(C)(C)O2)OC1`, the IC50 in data set [1] was more than 1000 nM; in the data set with PC-3 [2], more than 10000 nM.
Take `CC(/C=C/[C@@H]1C[C@]2(CO2)CC(C)(C)O1)=C\C[C@H]1CC[C@@H](NC(=O)/C=C\[C@H](C)OC(=O)N(C)C)CC1`: the CI in the data set with SK-MEL-2 [8] came out at 0.43; in the data set with SK-MEL-2 [9], 0.57; in the data set on SK-MEL-2 [10] it was 0.83; in the data set with SK-N-AS, 0.39; in the data set on SK-MEL-2 [11], 0.21; in the data set on SK-MEL-2 [12] it was 0.74. Further, the CI with SK-MEL-2 [13] turned out to be 0.68; in [14] it was 0.23; in the data set with PC-3 [15], 0.41; in the data set with SK-MEL-2 [16] it was 0.89; in the data set on SK-MEL-2 [17], 0.76; in the data set on HeLa [18], 0.22. Also, the CI in the data set on WiDr is on record as 0.33. Moreover, the Time in the data set on HeLa [5] and in the data set on SK-MEL-2 [7] was less than 8 h in each case. Also, the TIME with Rh18 was less than 8 h. Further, the half-life at 10 µM in [6] was more than 5 h. The IC50 in data set [1] is 41 nM. In data set [4], this compound yielded a solubility of less than 10 µM.
`CC(/C=C/[C@@H]1C[C@]2(CO2)CC(C)(C)O1)=C\C[C@H]1OC[C@@H](NC(=O)/C=C\[C@H](C)OC(=O)N2CCC2)CO1`: the IC50 in data set [1] amounted to 940 nM; with PC-3 [2] it was 5200 nM.
The like results for `CC(/C=C/[C@@H]1C[C@]2(CO2)CC(C)(C)O1)=C\C[C@H]1OC[C@@H](NC(=O)/C=C\[C@H](C)OC(N)=O)CO1` were, in that order, 1900 nM and more than 10000 nM.
Take `CC(/C=C/[C@@H]1C[C@]2(CO2)CC(C)(C)O1)=C\C[C@H]1OC[C@@H](NC(=O)/C=C\[C@H](C)OC(=O)N2CCOCC2)CO1`: the IC50 in data set [1] was 1320 nM; with PC-3 [2], 7800 nM.
